Test results reported in paper PMC6253716 (Chemical Science, 2018).
Where two headings read alike, the source gives them in different places.

Key:
[1] = biological target: T1, ERK2 (Homo sapiens, UniProt P28482); test: ERK2 bioassay; type: biochemical
[2] = tested on: pRSK in HCT116 cells; test: Quantification of pRSK by MSD, HCT116; type: cell-based; settings: for IC50: Homo sapiens, read-out: Pharmacodynamic IC50 (pRSK)
Summary of the method: (§1)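 Lysis was 20 min at RT. Lysate was captured 3 h at RT on anti-pRSK-coated MSD plates, detected with sulfo-tag anti-RSK antibody for 1 h, and read electrochemiluminescently. IC50 came from a sigmoidal dose–response fit.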

[3] = tested on: HCT116 KRAS mutant colorectal cells; test: Cell proliferation assay; type: cell-based; settings: Homo sapiens, HCT-116, 96 h, read-out: Anti-proliferative IC50 HCT116
Summary of the method: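 Cells were kept in DMEM + 10% FBS at 37 °C, 5% CO2. 5 × 10^3 cells were seeded one day before treatment. Compound was given in 0.1% (v/v) DMSO for 96 h, then viability was read with Alamar Blue. IC50 came from a sigmoidal dose–response fit.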

[4] = tested on: ERK1/2; test: In-lysate ERK1/2 pull down in competition with TCO-GDC-2; type: binding; settings: HCT116 lysates; for Target engagement EC50 with TCO-GDC-2 probe (in words): apparently exaggerated
[5] = tested on: pRSK in A375 cells; test: Quantification of pRSK by MSD, A375; type: cell-based; settings: Homo sapiens, read-out: Pharmacodynamic IC50 (pRSK)
Summary of the method: as §1

[6] = tested on: ERK1/2; test: In-lysate ERK1/2 pull down in competition with SCH-TCO; type: binding; settings: cell lysates
[7] = biological target: T1, ERK2; test: ITDR-CETSA in HCT116 cells, ERK2; type: cell-based
[8] = tested on: ERK1/2; settings: published data for the untagged compound; cited from earlier work
[9] = biological target: T2, ERK1 (Homo sapiens, UniProt P27361); test: ITDR-CETSA in HCT116 cells, ERK1; type: cell-based
T2 sequence (P27361 whole entry): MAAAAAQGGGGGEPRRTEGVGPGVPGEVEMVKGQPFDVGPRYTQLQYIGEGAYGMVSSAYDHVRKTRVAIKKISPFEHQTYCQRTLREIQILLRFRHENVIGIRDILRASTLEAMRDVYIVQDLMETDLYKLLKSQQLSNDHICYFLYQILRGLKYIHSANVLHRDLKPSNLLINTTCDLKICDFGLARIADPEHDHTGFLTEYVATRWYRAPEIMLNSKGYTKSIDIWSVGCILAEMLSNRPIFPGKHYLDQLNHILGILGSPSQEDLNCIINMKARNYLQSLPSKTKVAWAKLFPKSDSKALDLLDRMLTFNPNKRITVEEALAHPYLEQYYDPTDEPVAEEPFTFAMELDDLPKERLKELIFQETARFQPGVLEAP

[10] = biological target: T2, ERK1; test: In-cell ERK1/2 pull down in competition with SCH-TCO, ERK1; type: cell-based
[11] = biological target: T1, ERK2; test: In-cell ERK1/2 pull down in competition with SCH-TCO, ERK2; type: cell-based
[12] = tested on: ERK1/2; test: CETSA melting curves; type: cell-based; settings: HCT116 cells and lysates; 10 μM inhibitor
Summary of the method: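 HCT116 cells in McCoy's 5A at 3 × 10^6 cells per mL got DMSO or 10 μM inhibitor for 1 h at 37 °C. Lysate arm: TG lysis buffer lysate with 10 μM inhibitor for 15 min at RT. Samples were heated 3 min at 12 temperatures (37–70 °C) and lysed by 3 freeze–thaw cycles. Soluble fraction (20 000g, 20 min) was immunoblotted for total ERK1/2 and quantified by densitometry into melting curves.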

T1 sequence (P28482 whole entry): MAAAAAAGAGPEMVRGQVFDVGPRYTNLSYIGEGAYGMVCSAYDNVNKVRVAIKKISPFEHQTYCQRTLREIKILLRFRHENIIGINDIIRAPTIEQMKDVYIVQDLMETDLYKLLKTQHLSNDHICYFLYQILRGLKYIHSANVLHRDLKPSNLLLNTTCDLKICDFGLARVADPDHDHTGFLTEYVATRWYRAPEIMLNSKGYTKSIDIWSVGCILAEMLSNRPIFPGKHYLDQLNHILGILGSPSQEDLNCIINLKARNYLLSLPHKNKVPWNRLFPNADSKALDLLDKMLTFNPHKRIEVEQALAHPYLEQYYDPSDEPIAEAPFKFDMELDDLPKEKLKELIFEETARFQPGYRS

| Compound | Inhibition of ERK2 (in words) [1] | IC50 ([1]; read-out: Bioassay IC50, geometric means) [nM] | IC50 ([2]; HCT-116, 2 h) [nM] | IC50 ([2]; HCT-116, 7 h) [nM] | IC50 [3] [nM] | Difference between EC50 in competition with TCO-GDC-2 as compared with SCH-TCO [4] [fold] | Target engagement EC50 with TCO-GDC-2 probe (in words) [4] | IC50 ([5]; A-375, 2 h) [nM] | IC50 ([5]; A-375, 7 h) [nM] | Difference between EC50 in A375 and HCT116 lysates [6] | Difference between engagement of ERK1 and ERK2 ([7]; ITDR-CETSA in HCT116 cells, higher affinity for ERK2) [fold] | t1/2 (off-rate, published data) [8] [min] | EC50 [9] [nM] | EC50 [10] [nM] | Suppression of pRSK ([2]; HCT116 cells) | EC50 [11] [nM] | Bioassay % @ 0.003 μM ([1]; at 0.003 μM) | EC50 [7] [nM] | Effect on CETSA melting curves of ERK1/2 relative to DMSO control [12] | IC50 ([5]; A-375, 4 h) [nM] |
| --- | --- | --- | --- | --- | --- | --- | --- | --- | --- | --- | --- | --- | --- | --- | --- | --- | --- | --- | --- | --- |
| Biotin-PEG4-tetrazine [Biotin-PEG4-Tz] | does not appreciably inhibit ERK2 | 8100 |  |  |  |  |  |  |  |  |  |  |  |  |  |  |  |  |  |  |
| Cn1nccc1Nc1nccc(-c2ccn([C@H](CO)c3ccc(Cl)c(F)c3)c(=O)c2)n1 [GDC-0994] |  |  | 140 | 110 | 1000 | ~2 | low nanomolar range | 170 | 130 | 2-3 fold |  |  |  |  |  |  |  |  |  |  |
| O=C(Nc1ccc2[nH]nc(-c3ccncc3)c2c1)[C@@H]1CCN(CC(=O)N2CCN(c3ccc(-c4ncccn4)cc3)CC2)C1 [SCH772984] |  |  | 9 | 6 | 50 |  |  | 20 | 20 |  | 4 | 25 to 80 | 63 | 16 |  |  |  |  |  |  |
| Cn1nccc1Nc1nccc(-c2cc3c(s2)C(C)(C)N(CCN2CCOCC2)C3=O)n1 [LY3214996] |  |  |  |  | 480 | ~2 | low nanomolar range |  |  |  |  |  | 300 | 670 | failed to show convincing suppression of pRSK | 770 | 62% @ 0.003 μM (2) | 330 | temperature shift in the melting curves | 2100 |
